Experimental data from ChEMBL document CHEMBL1156469 (2007).
The source made the active and inactive calls. No cut-off for these calls is given here.

How the values were obtained:
MC3T3-E1 [1] = test: Reversal of increase in ER.DNA complex in mouse MC3T3-E1 cells expressing small interfering RNA for FOXA1 protein at 1 uM by RT-PCR; type: functional, cell-based
Osteoblast [2] = test: Reversal of increase in ER.DNA complex in rat primary osteoblast cells transfected with dominant-negative mutant Src expression vector at 1 uM by RT-PCR; type: functional, cell-based
[3] = molecular target: Alkaline phosphatase (Rattus norvegicus) (UniProt Q9JKS8); test: Inhibition of induction of ALP activity in rat primary osteoblast cells at 1 uM after 48 hrs in presence of noggin; type: cell-based
MC3T3-E1 [4] = test: Reversal of induction in ER.DNA complex in mouse MC3T3-E1 cells at 1 uM by RT-PCR in presence of ICI-182780; type: functional, cell-based
Method in brief: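 BMP-2 promoter quantified by real-time PCR (45 cycles, 61 °C anneal), reported as IP-to-input Ct ratio. DN-Src by 3 μg vector, PP2 at 10 μM; ICI182780 and tamoxifen at indicated concentrations.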

[5] = Reversal of increase in BMP2 expression in mouse MC3T3-E1 cells expressing pBMP2/mERE mutant at 1 uM after 4 hrs by luciferase method; type: functional, cell-based
MDA-MB-231 = test: Induction of FOXO3a nuclear accumulation in human MDA-MB-231 cells FOXO3a-specific small interfering RNA xenografted in nude mice at 10 mg/kg for 2 days; type: functional, organism-based; set-up: dose 10 mg/kg
Osteoblast [6] = test: Effect on serine proteinase inhibitor clade H1 gene expression in rat primary osteoblast cells assessed as expression ratio of treated to untreated control by microarray analysis; type: functional
Method in brief: (§1)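 Resveratrol-treated and vehicle-treated primary osteoblasts were profiled on a mouse osteogenesis-focused cDNA array (GEArray Q series) built to track gene expression during osteogenic differentiation. Each gene's signal in treated cells was expressed as a ratio to untreated control.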

Osteoblast [7] = test: Effect on histone H1 gene expression in rat primary osteoblast cells assessed as expression ratio of treated to untreated control by microarray analysis; type: functional; method in brief: as §1
[8] = molecular target: T1, Estrogen receptor (Mus musculus) (UniProt P19785); test: Reversal of increase in DNA-binding activity of ERalpha in nuclear extracts of mouse MC3T3-E1 cells transfected with dominant-negative mutant Src expression vector by electrophoretic mobility shift assays; type: cell-based
T1 sequence (whole entry): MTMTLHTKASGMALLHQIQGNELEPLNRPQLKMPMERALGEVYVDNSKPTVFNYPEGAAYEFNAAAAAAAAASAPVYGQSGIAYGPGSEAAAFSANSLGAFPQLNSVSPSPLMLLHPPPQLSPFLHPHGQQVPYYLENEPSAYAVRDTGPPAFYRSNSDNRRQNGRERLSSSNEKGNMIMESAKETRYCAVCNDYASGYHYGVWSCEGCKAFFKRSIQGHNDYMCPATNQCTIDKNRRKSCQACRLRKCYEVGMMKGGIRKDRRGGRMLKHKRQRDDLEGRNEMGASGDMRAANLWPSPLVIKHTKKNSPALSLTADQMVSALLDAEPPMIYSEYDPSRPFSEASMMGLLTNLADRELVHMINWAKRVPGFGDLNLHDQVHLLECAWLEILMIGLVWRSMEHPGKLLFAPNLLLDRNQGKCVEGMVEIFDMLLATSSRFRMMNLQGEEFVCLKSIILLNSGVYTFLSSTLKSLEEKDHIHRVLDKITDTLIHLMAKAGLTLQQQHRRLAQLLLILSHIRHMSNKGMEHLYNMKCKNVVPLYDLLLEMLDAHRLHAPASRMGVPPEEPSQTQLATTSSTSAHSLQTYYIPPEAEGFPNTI
Method in brief: (§2)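 Nuclear extracts of MC3T3-E1 cells. ER-binding probe [α-32P]dCTP end-labeled, 20-min binding at room temperature, 5-fold unlabeled competitor where used. Complexes resolved on 5% nondenaturing PAGE in Tris-borate-EDTA pH 8.3, then autoradiography.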

[9] = Reversal of increase in pBMP2 expression in mouse MC3T3-E1 cells transfected with dominant-negative mutant Src expression vector at 1 uM by luciferase method; type: functional, cell-based
Method in brief: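 BMP-2 promoter activity measured by dual-luciferase assay and expressed relative to the untreated vector control.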

[10] = molecular target: Proto-oncogene tyrosine-protein kinase Src (Mus musculus) (UniProt P05480); test: Reversal of increase in Src kinase phosphorylation in mouse MC3T3-E1 cells at 1 uM in presence of PP2; type: cell-based
Method in brief: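 Src phosphorylation, ERα nuclear translocation and BMP-2 protein analysed by Western blot with ECL detection. Three independent experiments.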

[11] = molecular target: Alkaline phosphatase, germ cell type (Homo sapiens) (UniProt P10696); test: Increase in ALP activity in human MG63 cells at 0.1 to 10 uM after 7 days; type: cell-based; settings: MG-63
Osteoblast [12] = test: Increase in BMP2 levels in rat primary osteoblast cells at 1 uM after 48 hrs by ELISA; type: functional, cell-based
Method in brief: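 Culture medium collected after 48 h treatment at indicated concentrations; BMP-2 sandwich ELISA, 2 h room temperature incubation, HRP-streptavidin with TMB, absorbance at 450 nm; expressed as percent change versus untreated control.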

MC3T3-E1 [13] = test: Increase in proliferation of mouse MC3T3-E1 cells assessed as fraction of cells in S phase at 0.1 to 10 uM after 24 hr by flow cytometry; type: functional, cell-based
Osteoblast [14] = test: Effect on matrix metalloprotease 13 gene expression in rat primary osteoblast cells assessed as expression ratio of treated to untreated control by microarray analysis; type: functional; method in brief: as §1
MC3T3-E1 [15] = test: Increase in osteocalcin mRNA levels in mouse MC3T3-E1 cells at 1 uM after 72 hrs by RT-PCR; type: functional, cell-based
Method in brief: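 Cells treated with 1 μm for 72 h; osteocalcin and osteopontin mRNA by RT-PCR, 30 cycles (95/52/72 °C, 1 min each), ethidium bromide–stained agarose gels; repeated at least twice from at least two cDNA preparations.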

Osteoblast [16] = test: Effect on procollagen 9 alpha 1 gene expression in rat primary osteoblast cells assessed as expression ratio of treated to untreated control by microarray analysis; type: functional; method in brief: as §1
MG-63 = test: Increase in osteocalcin levels in human MG63 cells at 1 uM after 72 hrs by ELISA; type: functional, cell-based
Method in brief: (§3)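 Cells treated with 1 μm for 72 h; osteocalcin or osteopontin in culture medium by sandwich ELISA, HRP-streptavidin/TMB, 450 nm; percent change versus untreated control.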

MC3T3-E1 [17] = test: Increase in osteocalcin levels in mouse MC3T3-E1 cells at 1 uM after 72 hrs by ELISA; type: functional, cell-based; method in brief: as §3
[18] = molecular target: T1, Estrogen receptor (Mus musculus); test: Reversal of increase in DNA-binding activity of ERalpha in nuclear extracts of mouse MC3T3-E1 cells by electrophoretic mobility shift assays in presence of ICI-182780; type: cell-based; method in brief: as §2
[19] = Reversal of induction of BMP2 expression in mouse MC3T3-E1 cells at 1 uM by Western blot in presence of short interfering ERalpha-RNA; type: functional, cell-based
Osteoblast [20] = test: Effect on procollagen 9 alpha 3 gene expression in rat primary osteoblast cells assessed as expression ratio of treated to untreated control by microarray analysis; type: functional; method in brief: as §1
Osteoblast [21] = test: Effect on cathepsin K gene expression in rat primary osteoblast cells assessed as expression ratio of treated to untreated control by microarray analysis; type: functional
Osteoblast [22] = test: Effect on bone morphogenetic protein 6 gene expression in rat primary osteoblast cells assessed as expression ratio of treated to untreated control by microarray analysis; type: functional

Chain of Alkaline phosphatase, germ cell type (Homo sapiens) (P10696 20-503 limits assumed): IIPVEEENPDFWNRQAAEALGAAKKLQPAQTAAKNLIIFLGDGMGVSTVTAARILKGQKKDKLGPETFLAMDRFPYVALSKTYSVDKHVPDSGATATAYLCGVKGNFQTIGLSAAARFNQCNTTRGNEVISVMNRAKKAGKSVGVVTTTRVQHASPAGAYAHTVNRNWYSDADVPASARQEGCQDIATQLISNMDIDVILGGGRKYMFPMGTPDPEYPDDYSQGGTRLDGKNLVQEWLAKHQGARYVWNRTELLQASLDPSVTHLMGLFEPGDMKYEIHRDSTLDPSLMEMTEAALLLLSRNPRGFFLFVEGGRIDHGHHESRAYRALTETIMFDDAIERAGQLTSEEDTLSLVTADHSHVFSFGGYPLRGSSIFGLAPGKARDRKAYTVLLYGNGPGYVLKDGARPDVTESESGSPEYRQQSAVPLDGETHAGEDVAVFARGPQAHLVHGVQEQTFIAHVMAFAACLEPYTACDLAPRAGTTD
Chain of Alkaline phosphatase (Rattus norvegicus) (Q9JKS8 as listed by the source): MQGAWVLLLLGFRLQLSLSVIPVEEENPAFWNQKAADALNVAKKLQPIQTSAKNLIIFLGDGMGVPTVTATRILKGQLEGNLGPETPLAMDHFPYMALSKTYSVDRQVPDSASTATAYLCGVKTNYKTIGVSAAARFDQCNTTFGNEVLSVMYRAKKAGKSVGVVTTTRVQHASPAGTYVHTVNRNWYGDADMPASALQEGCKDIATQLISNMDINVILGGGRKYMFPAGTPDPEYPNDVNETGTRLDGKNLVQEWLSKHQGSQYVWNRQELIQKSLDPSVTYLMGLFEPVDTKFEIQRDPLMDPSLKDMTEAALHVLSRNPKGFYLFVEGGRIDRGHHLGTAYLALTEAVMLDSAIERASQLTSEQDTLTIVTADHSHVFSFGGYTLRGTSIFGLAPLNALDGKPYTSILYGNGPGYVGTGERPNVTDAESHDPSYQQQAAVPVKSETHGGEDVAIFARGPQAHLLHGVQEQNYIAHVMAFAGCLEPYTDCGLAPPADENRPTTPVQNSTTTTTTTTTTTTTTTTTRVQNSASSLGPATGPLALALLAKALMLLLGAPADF
Chain of Proto-oncogene tyrosine-protein kinase Src (Mus musculus) (P05480 2-535 limits assumed): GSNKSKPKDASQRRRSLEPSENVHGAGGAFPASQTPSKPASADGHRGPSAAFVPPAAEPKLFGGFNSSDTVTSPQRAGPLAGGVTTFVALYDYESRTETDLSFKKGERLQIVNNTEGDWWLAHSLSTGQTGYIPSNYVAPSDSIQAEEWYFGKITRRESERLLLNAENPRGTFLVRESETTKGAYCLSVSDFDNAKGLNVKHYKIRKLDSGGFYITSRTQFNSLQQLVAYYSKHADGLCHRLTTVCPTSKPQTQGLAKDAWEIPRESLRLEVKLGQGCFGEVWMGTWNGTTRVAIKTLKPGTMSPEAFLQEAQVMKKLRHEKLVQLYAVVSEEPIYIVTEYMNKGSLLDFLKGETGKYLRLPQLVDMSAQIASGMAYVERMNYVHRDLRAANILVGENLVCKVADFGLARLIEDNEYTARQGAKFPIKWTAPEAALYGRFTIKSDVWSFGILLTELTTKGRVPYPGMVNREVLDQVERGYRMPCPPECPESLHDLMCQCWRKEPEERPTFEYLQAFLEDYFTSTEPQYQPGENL

Activity [3]: Active | Activity [8]: Active | Activity [10]: Active | Activity [11]: Active | Activity [18]: Active
Compound: Oc1ccc(/C=C/c2cc(O)cc(O)c2)cc1 [RESVERATROL]
Activity (MC3T3-E1 [1]): Active | Activity (Osteoblast [2]): Active | Activity (MC3T3-E1 [4]): Dose-dependent effect | Activity [5]: 80% | Activity (MDA-MB-231): Active | Ratio (Osteoblast [6]): 2.82 | Ratio (Osteoblast [7]): 0.44 | Activity [9]: Active | Activity (Osteoblast [12]): Dose-dependent effect | Activity (MC3T3-E1 [13]): Active | Ratio (Osteoblast [14]): 0.64 | Activity (MC3T3-E1 [15]): Active | Ratio (Osteoblast [16]): 3.99 | Activity (MG-63): Active | Activity (MC3T3-E1 [17]): Active | Activity [19]: Active | Ratio (Osteoblast [20]): 6.67 | Ratio (Osteoblast [21]): 5.6 | Ratio (Osteoblast [22]): 3.38
